The source made the active and inactive calls. No cut-off for these calls is given here.
How the values were obtained:
[1] = test system: Human immunodeficiency virus 1; assay: Reactivation of latent HIV1 infected in human U1 cells assessed as increase in p24 production after 48 hrs by ELISA relative to vorinostat; assay type: functional
Outline: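 U1 cells at 2x10^5 cells/ml incubated with a range of concentrations at 37 °C for 48 h. Supernatant p24 measured by HIV p24 ELISA. EC50 ± SD derived from 3 independent experiments.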

[2] = Cytotoxicity against human U937 cells assessed as reduction in cell viability after 48 hrs by CellTiter-Glo luminescent cell viability assay; assay type: cell-based, U-937
Outline: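 U937 cells (HIV-1-negative parental line of U1) at 2x10^5 cells/ml exposed to a range of concentrations for 48 h at 37 °C. Viability read by CellTiter-Glo luminescence. CC50 ± SD derived from 3 independent experiments.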

[3] = Cytotoxicity against human Jurkat cells assessed as reduction in cell viability after 72 hrs by CellTiter-Glo luminescent cell viability assay; assay type: cell-based
PBMC = assay: Induction of IFNgamma1 production in human PBMC at 3 uM after 2 days by ELISA; assay type: cell-based; details: 48 h
[4] = Cytotoxicity against human J-Lat (A2) cells assessed as effect on cell viability at 0.3 uM after 72 hrs by flow cytometric analysis; assay type: cell-based
Outline: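 J-Lat (A2) cells, 1x10^6 cells/well, incubated with the test agent at 37 °C for 72 h. GFP-expressing cells and percent viable cells measured by flow cytometry. Two independent experiments.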

[5] = test system: Human immunodeficiency virus 1; assay: Reactivation of latent HIV1 infected in human U1 cells assessed as increase in p24 production after 48 hrs by ELISA; assay type: functional, organism-based
[6] = target: Histone deacetylase 3/Nuclear receptor corepressor 2 (HDAC3/NCoR2) (Homo sapiens) (UniProt O15379+Q9Y618); assay: Inhibition of full length human C-terminal His-tagged HDAC3/N-terminal GST-tagged NCOR2 (395 to 489 residues) expressed in baculovirus infected Sf9 insect cells using substrate measured after 60 mins by colorimetric method
[7] = Selectivity index, ratio of CC50 for human U937 cells to EC50 for reactivation of latent HIV1 infected in human U1 cells
[8] = Human immunodeficiency virus 1, U1, 48 h, read-out: EC50

SMILES	fold change (FC) [1]	CC50 at 48 h [2] [nM]	CC50 at 72 h [3] [nM]	Activity (PBMC)	Activity [4]	EC50 [5, 8] [nM]	inhibition [6]	selectivity ratio [7]	EC50 ([5]; u1)	selectivity ratio ([7]; U937 cells (CC50) and latent HIV-1 infected U1 cells (EC50))
CC(=O)Nc1ccc(C(=O)Nc2cc(-c3cccs3)ccc2N)cc1	1.4	14000	12600	Non-Toxic	Non-Toxic	930	–	–	–	–
Nc1ccccc1NC(=O)c1ccc(-c2cn(CCc3ccsc3)nn2)cc1	0.12	830	–	–	–	600	Active	1.4	–	–
Nc1cc(F)ccc1NC(=O)/C=C/c1cnn(C/C=C/c2ccccc2)c1	0	–	–	–	–	–	Active	–	Not Active	–
Nc1ccc(F)cc1NC(=O)c1ccc(CNC(=O)/C=C/c2cccnc2)cc1	1.5	5000	–	–	–	1400	–	–	–	3.6
